{"source": "paper PMC3288656", "about": "(Biochemical pharmacology, 2012)", "key": {"CB1Rs [1]": {"molecular_target": "T1, CB1Rs (Mus musculus, UniProt P47746)", "T1 sequence (P47746 whole entry)": "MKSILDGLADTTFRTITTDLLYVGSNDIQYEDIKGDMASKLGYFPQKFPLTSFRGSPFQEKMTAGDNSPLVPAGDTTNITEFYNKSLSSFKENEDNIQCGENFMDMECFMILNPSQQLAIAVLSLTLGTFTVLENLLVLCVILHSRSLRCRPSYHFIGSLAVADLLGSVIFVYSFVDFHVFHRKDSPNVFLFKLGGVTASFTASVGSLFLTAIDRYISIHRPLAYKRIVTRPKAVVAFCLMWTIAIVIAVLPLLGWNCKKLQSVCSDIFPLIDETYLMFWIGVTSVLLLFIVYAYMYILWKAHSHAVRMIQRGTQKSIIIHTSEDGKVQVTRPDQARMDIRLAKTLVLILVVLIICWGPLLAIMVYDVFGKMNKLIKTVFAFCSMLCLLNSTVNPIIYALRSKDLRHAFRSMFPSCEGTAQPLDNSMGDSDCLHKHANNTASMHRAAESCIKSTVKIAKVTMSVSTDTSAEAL", "test": "[35S]GTPγS binding assay", "type": "biochemical", "conditions": "for [35S]GTPγS Binding Emax: concentration-effect curves, mouse brain homogenates, n=3–4; for intrinsic activity at CB1Rs: conclusion from [35S]GTPγS binding data"}, "locomotor activity": {"system": "locomotor activity", "test": "Cannabinoid tetrad: locomotor activity by biotelemetry", "type": "in vivo, NIH Swiss mice", "conditions": "for locomotor activity: mice", "in_short": "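Abdominal biotelemetry probes were implanted in male NIH Swiss mice under ketamine 100 mg/kg plus xylazine 10 mg/kg i.p., with at least 7 days recovery. Mice were housed singly, acclimated at least 2 h, and gave at least 1 h of baseline. They were then dosed i.p. in 1:1:18 ethanol:emulphor:saline (10 mL/kg) and moved to a fresh-bedding cage. Activity was logged every 5 min for at least 10 h. Groups of 5 or 6.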"}, "analgesia (tail flick)": {"system": "analgesia (tail flick)", "test": "Cannabinoid tetrad: analgesia, tail-flick latency", "type": "in vivo, NIH Swiss mice", "in_short": "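Male NIH Swiss mice (~25–30 g, drug-naïve, groups of 5 or 6) received i.p. test compound in ethanol:emulphor:saline 1:1:18 at 10 mL/kg. Radiant-heat tail flick used sensitivity 150 and light intensity 369, calibrated so untreated mice respond in 2–4 s, with a 10 s cutoff. The photobeam break stopped the timer. One trial per mouse at 0, 10, 30 and 60 min post-dose.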"}, "catalepsy": {"system": "catalepsy", "test": "Cannabinoid tetrad: catalepsy, horizontal bar test", "type": "in vivo, NIH Swiss mice", "in_short": "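Catalepsy was measured as time on a horizontal bar in male NIH Swiss mice (groups of 5 or 6, drug-naïve). Dosing was i.p. in 1:1:18 ethanol:emulphor:saline (10 mL/kg). The steel bar was 0.5 cm in diameter and sat 4.0 cm above a platform. Forelimbs went on the bar and hindlimbs on the platform in a rearing posture. Timing ran until both paws left the bar, maximum 30 s. Single trial per time point at 0, 10, 30 and 60 min.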"}, "[2]": {"system": "core body temperature (hypothermia)", "test": "Cannabinoid tetrad: core body temperature by biotelemetry", "type": "in vivo, NIH Swiss mice", "conditions": "for minimum core body temperature recorded / time to maximal core body temperature reduction (Tmax): 10 mg/kg, i.p."}, "CB1Rs [3]": {"molecular_target": "T1, CB1Rs", "test": "Competition receptor binding with [3H]CP-55,940 in mouse brain homogenates"}, "[4]": {"conditions": "drug 10 μM (receptor-saturating)"}, "[5]": {"conditions": "JWH-018 3 mg/kg i.p. alone, mice"}, "[6]": {"conditions": "10 mg/kg, i.p., relative to vehicle"}, "[7]": {"conditions": "drug 1 μM co-incubated with CB1R antagonist O-2050 1 μM"}, "[8]": {"conditions": "M4 10 mg/kg i.p. + JWH-018 3 mg/kg i.p. vs JWH-018 alone"}}, "note": "Several values for one entry are separate records, joined by “and”; a condition that tells them apart may be missing. Equal values may be shown once. Marks after values point to notes of the source that are not given here."}
{"smiles": "CCCCCCC(C)(C)c1ccc([C@@H]2C[C@H](O)CC[C@H]2CCCO)c(O)c1", "note": "[CP-55,940, reference compound]", "values": [{"measurement": "[35S]GTPγS Binding Emax", "setting": "CB1Rs [1]", "value": "0.26 ± 0.01 ^a pmole/mg"}, {"measurement": "intrinsic activity at CB1Rs", "setting": "CB1Rs [1]", "value": "full CB1R agonists"}, {"measurement": "[35S]GTPγS Binding", "setting": "CB1Rs [1]; drug 100 nM", "value": "0.20 ± 0.04", "unit": "pmol/mg"}, {"measurement": "[35S]GTPγS Binding + O-2050 (1 μM)", "setting": "CB1Rs [1]; drug 100 nM co-incubated with CB1R antagonist O-2050 1 μM", "value": "0.06 ± 0.03", "unit": "pmol/mg"}, {"measurement": "[35S]GTPγS Binding", "setting": "CB1Rs [1]; [4]", "value": "0.32 ± 0.02 pmole/mg and 0.32 ± 0.02 ^c, pmole/mg"}]}
{"smiles": "CCCCCn1cc(C(=O)c2cccc3ccccc23)c2ccccc21", "note": "[JWH-018, reference compound]", "values": [{"measurement": "locomotor activity", "setting": "locomotor activity; JWH-018 3 mg/kg i.p. alone", "value": "locomotor suppression"}, {"measurement": "EC50", "setting": "CB1Rs [1]; read-out: EC50 for G-protein activation, JWH-018 alone", "value": 8, "unit": "nM"}, {"measurement": "analgesia (tail flick assay)", "setting": "analgesia (tail flick); [5]", "value": "robust analgesia"}, {"measurement": "catalepsy", "setting": "catalepsy; [5]", "value": "catalepsy"}, {"measurement": "maximal decrease in core body temperature to", "setting": "[2]; [5]", "value": "30.28 +/− 0.71 °C"}]}
{"smiles": "CCCCn1cc(C(=O)c2cccc3ccccc23)c2ccccc21", "note": "[JWH-073, (1-butyl-1H-indole-3-yl)-1-naphthalenyl-methanone, reference compound]", "values": [{"measurement": "locomotor activity", "setting": "locomotor activity; [6]", "value": "locomotor suppression"}, {"measurement": "[35S]GTPγS Binding Emax", "setting": "CB1Rs [1]", "value": "0.27 ± 0.01 ^a pmole/mg"}, {"measurement": "intrinsic activity at CB1Rs", "setting": "CB1Rs [1]", "value": "full CB1R agonists"}, {"measurement": "[35S]GTPγS Binding", "setting": "CB1Rs [1]; drug 1 μM", "value": "0.27 ± 0.04", "unit": "pmol/mg"}, {"measurement": "[35S]GTPγS Binding + O-2050 (1 μM)", "setting": "CB1Rs [1]; [7]", "value": "0.07 ± 0.02", "unit": "pmol/mg"}, {"measurement": "[35S]GTPγS Binding", "setting": "CB1Rs [1]; [4]", "value": "0.28 ± 0.03 pmole/mg and 0.28 ± 0.03 ^c pmole/mg"}, {"measurement": "minimum core body temperature recorded", "setting": "[2]; mice", "value": "29.74 ± 1.44", "unit": "°C"}, {"measurement": "time to maximal core body temperature reduction (Tmax)", "setting": "[2]; mice", "value": "54.17 ± 5.23", "unit": "min"}]}
{"smiles": "CCCCn1cc(C(=O)c2cccc3ccccc23)c2c(O)cccc21", "note": "[M1]", "values": [{"measurement": "locomotor activity", "setting": "locomotor activity; [6]", "value": "reduction of locomotor activity similar to that observed with administration of JWH-073"}, {"measurement": "[35S]GTPγS Binding Emax", "setting": "CB1Rs [1]", "value": "0.14 ± 0.01 ^b pmole/mg"}, {"measurement": "intrinsic activity at CB1Rs", "setting": "CB1Rs [1]", "value": "partial agonist activity"}, {"measurement": "[35S]GTPγS Binding", "setting": "CB1Rs [1]; drug 1 μM", "value": "0.17 ± 0.01", "unit": "pmol/mg"}, {"measurement": "[35S]GTPγS Binding + O-2050 (1 μM)", "setting": "CB1Rs [1]; [7]", "value": "0.07 ± 0.01", "unit": "pmol/mg"}, {"measurement": "[35S]GTPγS Binding", "setting": "CB1Rs [1]; [4]", "value": "0.14 ± 0.01 pmole/mg and 0.14 ± 0.01 ^a pmole/mg"}, {"measurement": "minimum core body temperature recorded", "setting": "[2]; mice", "value": "30.32 ± 0.66", "unit": "°C"}, {"measurement": "time to maximal core body temperature reduction (Tmax)", "setting": "[2]; mice", "value": "58.00 ± 4.64", "unit": "min"}]}
{"smiles": "CCCCn1cc(C(=O)c2cccc3ccccc23)c2ccc(O)cc21", "note": "[M3]", "values": [{"measurement": "intrinsic activity at CB1Rs", "setting": "CB1Rs [1]", "value": "partial agonist activity"}, {"measurement": "[35S]GTPγS Binding", "setting": "CB1Rs [1]; drug 1 μM", "value": "0.04 ± 0.00", "unit": "pmol/mg"}, {"measurement": "[35S]GTPγS Binding + O-2050 (1 μM)", "setting": "CB1Rs [1]; [7]", "value": "0.02 ± 0.01", "unit": "pmol/mg"}, {"measurement": "[35S]GTPγS Binding", "setting": "CB1Rs [1]; [4]", "value": "0.11 ± 0.02 pmole/mg and 0.11 ± 0.02 ^a, ^b pmole/mg"}, {"measurement": "Ki", "setting": "CB1Rs [3]; read-out: CB1R affinity (Ki), displacement of [3H]CP-55,940, mouse brain homogenates, n=4", "value": "1280 ± 470", "unit": "nM"}]}
{"smiles": "CCCCn1cc(C(=O)c2cccc3ccccc23)c2cccc(O)c21", "note": "[M4]", "values": [{"measurement": "antagonism of JWH-018-induced locomotor suppression", "setting": "locomotor activity; [8]", "value": "no difference"}, {"measurement": "antagonism of CB1R agonists and inverse agonists in [35S]GTPγS binding", "setting": "CB1Rs [1]; M4 10 μM with 100 nM CP, 1 μM JWH-018, 500 nM JWH-073, 10 μM Rimonabant or AM251", "value": "significantly antagonized"}, {"measurement": "Schild plot slope", "setting": "CB1Rs [1]; M4 against JWH-018", "value": 0.97}, {"measurement": "effect on basal [35S]GTPγS binding", "setting": "CB1Rs [1]; M4 alone, 0.1 nM to 10 μM", "value": "neither significantly increased"}, {"measurement": "intrinsic activity at CB1Rs", "setting": "CB1Rs [1]", "value": "lacks significant intrinsic activity"}, {"measurement": "antagonism of JWH-018-induced analgesia", "setting": "analgesia (tail flick); [8]", "value": "no difference"}, {"measurement": "antagonism of JWH-018-induced catalepsy", "setting": "catalepsy; [8]", "value": "no difference"}, {"measurement": "JWH-018-induced hypothermia, area under the curve 0–500 minutes", "setting": "[2]; M4 10 mg/kg i.p. + JWH-018 3 mg/kg i.p. vs JWH-018 alone, n=5", "value": "significantly attenuated hypothermia"}, {"measurement": "change in body temperature", "setting": "[2]; M4 10 mg/kg i.p. alone, mice", "value": "no significant change in body temperature"}, {"measurement": "core body temperature minimum, JWH-018-induced hypothermia with M4", "setting": "[2]; M4 10 mg/kg i.p. co-administered with JWH-018 3 mg/kg i.p., mice", "value": "33.09 +/− 0.70 °C"}]}
{"smiles": "O=C(c1cccc2ccccc12)c1cn(CCCCO)c2ccccc12", "note": "[M5, 1-(4-hydroxybutyl-1H-indole-3-yl)(naphthalen-1-yl)-methanone]", "values": [{"measurement": "intrinsic activity at CB1Rs", "setting": "CB1Rs [1]", "value": "partial agonist activity"}, {"measurement": "[35S]GTPγS Binding", "setting": "CB1Rs [1]; drug 1 μM", "value": "0.12 ± 0.00", "unit": "pmol/mg"}, {"measurement": "[35S]GTPγS Binding + O-2050 (1 μM)", "setting": "CB1Rs [1]; [7]", "value": "0.05 ± 0.01", "unit": "pmol/mg"}, {"measurement": "[35S]GTPγS Binding", "setting": "CB1Rs [1]; [4]", "value": "0.16 ± 0.02 pmole/mg and 0.16 ± 0.02 ^a pmole/mg"}]}
{"smiles": "O=C(O)CCCn1cc(C(=O)c2cccc3ccccc23)c2ccccc21", "note": "[M6, 4-(3-(1-naphthoyl)-1H-indole-1-yl)-1-butanoic acid]", "values": [{"measurement": "displacement of [3H]CP-55,940 specific binding", "setting": "CB1Rs [3]; concentrations as high as 10 μM, n=3", "value": "less than 10%"}]}
